MIC and Activity data for one compound are collected here from ChEMBL document CHEMBL1143425, “Paradoxical growth effect of caspofungin observed on biofilms and planktonic cells of five different Candida species” (2007).

The test system of assay [1] is Candida tropicalis. As to the kind of experiment: Antimicrobial activity against Candida tropicalis BR-A24 grown as planktonic cell after 48 hrs by XTT reduction assay. Format: functional. The method in brief:
(§1)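 Planktonic broth microdilution followed CLSI M27-A2, with caspofungin dissolved in water. After 48 h, XTT-menadione was added to the wells and plates were kept 1 h at 35°C in the dark. Plates were then centrifuged and supernatant A490 was read. MIC was the lowest concentration giving a 50% decrease in metabolic activity versus drug-free control. Paradoxical growth was defined as ≥20% of control activity above the MIC.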
(Tetrazolium assays rely on reduction of a dye to a coloured formazan, in cell work by metabolically active cells.)

In another assay the test system is Candida parapsilosis. Briefly: Antimicrobial activity against Candida parapsilosis BR-A30 grown as biofilm assessed as paradoxical growth after 48 hrs by XTT reduction assay. Format: functional, organism-based. Summed up:
(§2)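 Clinical isolates were grown overnight (18 h, 35°C, 120 rpm) in RPMI 1640 with MOPS, pH 7.0, then washed and set to ~1 × 10^7 cells/ml. Cells attached for 1.5 h at 37°C, 75 rpm, then biofilms grew 24 h. Caspofungin was given as doubling dilutions of 2–1,024 μg/ml for 48 h at 35°C, 75 rpm. Read-out was XTT-menadione in PBS, 1 h at 35°C in the dark, A490, cell-free blank subtracted. MIC was a 50% drop in activity versus drug-free; PG was >50% of control above MIC. Run in duplicate.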

Assay [2] relates to Candida orthopsilosis. Briefly: Antimicrobial activity against Candida orthopsilosis BR-A36 grown as biofilm after 48 hrs by XTT reduction assay. The note with it: Lodderomyces orthopsilosis. Format: functional. The method in brief:
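Isolates were grown on Sabouraud agar (30°C, 24 h), then overnight in RPMI 1640 with MOPS, pH 7.0, at 35°C with shaking. Cells were washed and set to ~1 × 10^7 cells/ml, attached 1.5 h at 37°C, and grown 24 h. Biofilms were then exposed to caspofungin in 10 twofold dilutions (2–1,024 μg/ml) for 48 h at 35°C with shaking. Read-out was XTT-menadione, 1 h, 35°C, dark, A490, cell-free blank subtracted. MIC was the 50% drop in activity versus drug-free control. Tested in duplicate.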

Assay [3] concerns Candida tropicalis. Briefly: Antimicrobial activity against Candida tropicalis BR-A14 grown as biofilm assessed as paradoxical growth after 48 hrs by XTT reduction assay. Format: functional, organism-based. Summed up:
as §2

Assay [4] deals with Candida albicans. Briefly: Antimicrobial activity against Candida albicans BR-A1 grown as planktonic cell after 48 hrs by XTT reduction assay. Format: functional. The method in brief: as §1
The subject of assay [5] is Candida orthopsilosis. Briefly: Antimicrobial activity against Candida orthopsilosis BR-A32 grown as biofilm assessed as concentration producing paradoxical growth after 48 hrs by XTT reduction assay. Format: functional. Summed up: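 Sabouraud-grown cells were shaken overnight (18 h, 120 rpm, 35°C) in RPMI 1640 with MOPS at pH 7.0, then washed and set at ~1 × 10^7 cells/ml. Attachment lasted 1.5 h at 37°C, and growth ran 24 h before challenge. Caspofungin was added in RPMI at 2–1,024 μg/ml (10 doublings) for 48 h at 35°C with shaking. XTT-menadione was read at 490 nm after 1 h at 35°C in the dark, with blank wells subtracted. MIC was taken as 50% reduction versus drug-free wells, and PG as >50% of control above MIC. Assays were run in duplicate.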

The test system of assay [6] is Candida albicans. Briefly: Effect on morphology in Candida albicans grown as planktonic cells assessed as inhibition of hyphae and pseudohyphae at 16 ug/ml after 48 hrs. Format: functional, organism-based. Summed up: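 Cells were taken from caspofungin-containing and drug-free wells of the planktonic broth microdilution test after 48 h. They were examined by light microscopy at ×400.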

In brackets after ≈: the same amount, converted by molar mass. Activity calls are given as the source filed them.

For the compound `CC[C@H](C)C[C@H](C)CCCCCCCCC(=O)N[C@H]1C[C@@H](O)[C@@H](NCCN)NC(=O)[C@@H]2[C@@H](O)CCN2C(=O)[C@H]([C@H](O)CCN)NC(=O)[C@H]([C@H](O)[C@@H](O)c2ccc(O)cc2)NC(=O)[C@@H]2C[C@@H](O)CN2C(=O)[C@H]([C@@H](C)O)NC1=O` [CASPOFUNGIN], the MIC in the assay on Candida tropicalis [1] turned out to be 1 µg/mL (≈ 0.915 µM); with Candida orthopsilosis [2], 2 µg/mL (≈ 1.83 µM); against Candida albicans [4], 0.5 µg/mL (≈ 0.457 µM). For the same compound, the outcome with Candida parapsilosis, in the assay with Candida tropicalis [3] and in the assay with Candida albicans [6] was Active. Further, the Activity with Candida orthopsilosis [5] came out at 32 µg/mL.
